ChEMBL document CHEMBL3272058, “Synthesis, structure, and reactivity of adenosine cyclic 3',5'-phosphate benzyl triesters” (J Med Chem, 1977)

What was measured:
C6 [1] = test: Drug uptake in rat C6 cells assessed as cAMP level per of protein at 10^-4 M after 90 mins; assay type: ADME, cell-based; conditions: c6, 1.5 h, 100 µM
In short: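 C6 glioma cells were grown in DME with 10% newborn calf serum at 37 °C under 10% CO2 and treated with triester plus theophylline. After 90 min, internal cAMP was measured by Gilman's method and related to protein, using a bovine serum albumin standard.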

C6 [2] = test: Drug uptake in rat C6 cells assessed as morphologically differentiation at 10^-4 M after 20 mins by microscopy; assay type: ADME, cell-based; conditions: c6, 20 min, 100 µM
In short: (§1)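 Growing C6 rat glioma cells were kept in DME with 10% newborn calf serum at 37 °C under 10% CO2. Near-confluent plates (about 5-9 x 10^5 cells) were exposed to triester with theophylline on a constantly moving shaking table. The percentage of morphologically altered cells was estimated by microscopy at intervals, with an error of 5-10%.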

C6 [3] = test: Drug uptake in rat C6 cells assessed as morphologically differentiation at 10^-4 M after 90 mins by microscopy; assay type: ADME, cell-based; conditions: c6, 1.5 h, 100 µM; in short: as §1
C6 [4] = test: Drug uptake in rat C6 cells assessed as morphologically differentiation at 10^-4 M after 50 mins by microscopy; assay type: ADME, cell-based; conditions: c6, 50 min, 100 µM; in short: as §1
C6 [5] = test: Morphological alteration in rat C6 cells at 10^-3 M after 90 mins by microscopy; assay type: ADME, cell-based; conditions: c6, 1.5 h, 1000 µM
In short: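 Near-confluent C6 rat glioma cultures (about 5-9 x 10^5 cells per plate), grown in DME with 10% newborn calf serum, were given 10^-3 M of each triester with theophylline. After 90 min on a shaking table, morphological change was scored microscopically as the percentage of altered cells. + means 90-95% and - means 0% differentiation.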

Bos taurus [6] = species on record: Bos taurus; test: Activation of bovine brain cAMP-dependent protein kinase assessed as transfer of p32 to histone using [gamma-32P]ATP at 10^-7 M relative to cAMP triester
In short: (§2)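 Bovine brain cAMP-dependent protein kinase was purified by DEAE-cellulose chromatography (about 1000 units/mg). The 0.2 mL mix held 50 mM Mops pH 6.5, 5 mM MgCl2, 7 mM mercaptoethanol, [γ-32P]ATP (1.3 Ci/mmol), 60 µg calf thymus histones, 15-25 µg kinase and triester or cAMP. It ran 5 min at 30 °C, reading 32P in acid-precipitable histones. Value is test-compound activity divided by cAMP activity.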

Bos taurus [7] = species on record: Bos taurus; test: Activation of bovine brain cAMP-dependent protein kinase assessed as transfer of p32 to histone using [gamma-32P]ATP at 10^-6 M relative to cAMP triester; in short: as §2
Bos taurus [8] = species on record: Bos taurus; test: Activation of bovine brain cAMP-dependent protein kinase assessed as transfer of p32 to histone using [gamma-32P]ATP at 10^-4 M relative to cAMP triester; in short: as §2
Bos taurus [9] = species on record: Bos taurus; test: Activation of bovine brain cAMP-dependent protein kinase assessed as transfer of p32 to histone using [gamma-32P]ATP at 10^-5 M relative to cAMP triester; in short: as §2
[10] = Retardation factor, Rf of the compound in ClCH2CH2Cl-EtOH solvent
[11] = Retardation factor, Rf of the compound in […] solvent; assay type: physicochemical
[12] = Half life in H2O at 5 uM at 50 degC by liquid chromatography; assay type: physicochemical; conditions: water
[13] = Half life in Mops buffer at pH 6.5 at 30 degC by liquid chromatography; assay type: physicochemical
In short: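 Triester was held in Mops buffer, pH 6.5, at 30 °C. Products were separated by LC with UV monitoring at 258 nm, using integration or an internal standard. Half-life came from a pseudo-first-order kinetic fit.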

[14] = Photolysis mediated drug hydrolysis assessed as half life under 366 nm irradiation by liquid chromatography; assay type: physicochemical
In short: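 The o-nitrobenzyl ester, 4 mM in Me2SO-phosphate buffer pH 7.1 (1:10 v/v), was irradiated at 366 nm with a 320 nm cut-off, at 37 °C and 6 cm from the source. Half-life was estimated from the rate of cAMP formation followed by LC.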

C6 [15] = test: Drug uptake in rat C6 cells assessed as morphologically differentiation at 10^-3 M after 50 mins by microscopy; assay type: ADME, cell-based; conditions: c6, 50 min, 1000 µM
C6 [16] = test: Drug uptake in rat C6 cells assessed as morphologically differentiation at 10^-3 M after 20 mins by microscopy; assay type: ADME, cell-based; conditions: c6, 20 min, 1000 µM
C6 [17] = test: Drug uptake in rat C6 cells assessed as morphologically differentiation at 10^-3 M after 90 mins by microscopy; assay type: ADME, cell-based; conditions: c6, 1.5 h, 1000 µM
C6 [18] = test: Drug uptake in rat C6 cells assessed as cAMP level per of protein at 10^-3 M after 90 mins; assay type: ADME, cell-based; conditions: c6, 1.5 h, 1000 µM

SMILES	Activity (C6 [1]) [pmol/mg]	Activity (C6 [2]) [%]	Activity (C6 [3]) [%]	Activity (C6 [4]) [%]	Activity (C6 [5]) [%]	Ratio (Bos taurus [6])	Ratio (Bos taurus [7])	Ratio (Bos taurus [8])	Ratio (Bos taurus [9])	Rf [10]	Rf [11]	half-life at 5 µM [12] [h]	half-life [13] [h]	half-life [14] [h]	Activity (C6 [15]) [%]	Activity (C6 [16]) [%]	Activity (C6 [17]) [%]	Activity (C6 [18]) [pmol/mg]
NC[C@H](O)c1ccc(O)c(O)c1.O=C(O)C(O)C(O)C(=O)O	250	50	90	80														
CO[P@]1(=O)OC[C@H]2OC(n3cnc4c(N)ncnc43)[C@H](O)[C@@H]2O1 (single isomer, unassigned)					0													
COP1(=O)OC[C@H]2O[C@@H](n3cnc4c(N)ncnc43)[C@H](O)[C@@H]2O1 (stereo partly specified)						0	0.05	0.67	0.52	0.18	0.33							
Nc1ncnc2c1ncn2[C@@H]1O[C@@H]2CO[P@](=O)(OCc3ccc([N+](=O)[O-])cc3)O[C@H]2[C@H]1O					90	0	0	0.54	0.24	0.34	0.43	240	9.5					
CCO[P@]1(=O)OC[C@H]2O[C@@H](n3cnc4c(N)ncnc43)[C@H](O)[C@@H]2O1					0	0	0	0.58	0.06	0.19	0.35		3					
Nc1ncnc2c1ncn2[C@@H]1O[C@@H]2CO[P@@](=O)(OCc3ccccc3)O[C@H]2[C@H]1O					90	0.03	0.49	1.22	1	0.25	0.35	0.5	3					
Nc1ncnc2c1ncn2[C@@H]1O[C@@H]2COP(=O)(OCc3ccccc3)O[C@H]2[C@H]1O (stereo partly specified)						0.07	0.46	0.66	0.84									
Nc1ncnc2c1ncn2[C@@H]1O[C@@H]2CO[P@@](=O)(OCc3ccccc3[N+](=O)[O-])O[C@H]2[C@H]1O					90	0	0.04	1.28	0.59	0.26	0.39	83	3	0.867				
CCO[P@@]1(=O)OC[C@H]2O[C@@H](n3cnc4c(N)ncnc43)[C@H](O)[C@@H]2O1					0	0	0	0.14	0.06	0.3	0.4		9.5					
Nc1ncnc2c1ncn2[C@@H]1O[C@@H]2CO[P@](=O)(OCc3ccccc3[N+](=O)[O-])O[C@H]2[C@H]1O					90	0	0	0.34	0.05	0.39	0.44	300	9.5	1.1				
Nc1ncnc2c1ncn2[C@@H]1O[C@@H]2COP(=O)(OCc3ccccc3)O[C@H]2[C@H]1O (single isomer, unassigned) [listing 1 of 2 here]					90					0.39	0.46	2.2	9.5					
CO[P@@]1(=O)OC[C@H]2O[C@@H](n3cnc4c(N)ncnc43)[C@H](O)[C@@H]2O1					0													
Nc1ncnc2c1ncn2[C@@H]1O[C@@H]2CO[P@@](=O)(OCc3ccc([N+](=O)[O-])cc3)O[C@H]2[C@H]1O					90	0	0.04	1.01	0.49	0.25	0.37	73	3					
Cc1ccc(CO[P@@]2(=O)OC[C@H]3O[C@@H](n4cnc5c(N)ncnc54)[C@H](O)[C@@H]3O2)cc1	70	10	80	30	90					0.26	0.45	0.1	9.5		60	20	90	225
Nc1ncnc2c1ncn2[C@@H]1O[C@@H]2COP(=O)(OCc3ccccc3)O[C@H]2[C@H]1O (single isomer, unassigned) [listing 2 of 2 here]						0	0.09	0.45	0.59									
